Consider five molecules from ChEMBL document CHEMBL2424622, “Development of amino-pyrimidine inhibitors of c-Jun N-terminal kinase (JNK): kinase profiling guided optimization of a 1,2,3-benzotriazole lead” (Bioorg Med Chem Lett, 2013).

Some results are limits rather than exact numbers.

Test [1] has as its target NT-3 growth factor receptor (Homo sapiens) (UniProt Q16288). In words: Competitive binding affinity to TRKC (unknown origin) at 10 uM in presence of ATP relative to control.
Test [2] addresses Serine/threonine-protein kinase 32B (Homo sapiens) (UniProt Q9NY57). In words: Competitive binding affinity to YANK2 (unknown origin) at 10 uM in presence of ATP relative to control.
Test [3] has as its target Serine/threonine-protein kinase MARK1 (Homo sapiens) (UniProt Q9P0L2). The experiment in a line: Competitive binding affinity to MARK1 (unknown origin) at 10 uM in presence of ATP relative to control. In outline: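 In vitro ATP-site competition binding assay, part of profiling against a diverse panel of 128 kinases. Each compound was tested at a single concentration of 10 µM. Kinome selectivity was summarized as S15 selectivity scores.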

In test [4] the target is T1, Serine/threonine-protein kinase D2 (Homo sapiens) (UniProt Q9BZL6).
T1 sequence (whole entry): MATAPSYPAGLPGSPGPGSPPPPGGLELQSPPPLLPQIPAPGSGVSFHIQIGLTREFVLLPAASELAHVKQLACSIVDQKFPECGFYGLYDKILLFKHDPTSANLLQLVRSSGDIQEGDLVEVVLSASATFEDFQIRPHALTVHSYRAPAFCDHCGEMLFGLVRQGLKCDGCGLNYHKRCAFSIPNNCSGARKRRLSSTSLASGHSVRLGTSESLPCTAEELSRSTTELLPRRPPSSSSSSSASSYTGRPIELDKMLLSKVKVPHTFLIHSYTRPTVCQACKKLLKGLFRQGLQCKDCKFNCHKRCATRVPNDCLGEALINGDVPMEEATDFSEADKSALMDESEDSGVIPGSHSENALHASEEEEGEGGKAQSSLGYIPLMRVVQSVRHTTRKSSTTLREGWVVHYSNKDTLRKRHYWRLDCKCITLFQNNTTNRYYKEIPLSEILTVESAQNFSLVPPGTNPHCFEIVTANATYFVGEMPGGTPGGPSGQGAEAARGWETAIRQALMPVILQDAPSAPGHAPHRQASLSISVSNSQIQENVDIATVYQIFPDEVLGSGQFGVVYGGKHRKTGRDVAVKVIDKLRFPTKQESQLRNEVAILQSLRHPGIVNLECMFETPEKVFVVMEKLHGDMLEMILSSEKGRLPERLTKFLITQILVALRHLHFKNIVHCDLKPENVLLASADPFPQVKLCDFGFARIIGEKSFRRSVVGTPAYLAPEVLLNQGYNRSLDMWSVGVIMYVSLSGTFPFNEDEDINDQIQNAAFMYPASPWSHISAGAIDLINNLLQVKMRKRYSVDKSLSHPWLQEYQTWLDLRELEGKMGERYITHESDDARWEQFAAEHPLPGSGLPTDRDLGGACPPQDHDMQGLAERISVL
In words: Competitive binding affinity to PRKD2 (unknown origin) at 10 uM in presence of ATP relative to control.

The target in test [5] is T2, Mitogen-activated protein kinase 15 (Homo sapiens) (UniProt Q8TD08).
T2 sequence (whole entry): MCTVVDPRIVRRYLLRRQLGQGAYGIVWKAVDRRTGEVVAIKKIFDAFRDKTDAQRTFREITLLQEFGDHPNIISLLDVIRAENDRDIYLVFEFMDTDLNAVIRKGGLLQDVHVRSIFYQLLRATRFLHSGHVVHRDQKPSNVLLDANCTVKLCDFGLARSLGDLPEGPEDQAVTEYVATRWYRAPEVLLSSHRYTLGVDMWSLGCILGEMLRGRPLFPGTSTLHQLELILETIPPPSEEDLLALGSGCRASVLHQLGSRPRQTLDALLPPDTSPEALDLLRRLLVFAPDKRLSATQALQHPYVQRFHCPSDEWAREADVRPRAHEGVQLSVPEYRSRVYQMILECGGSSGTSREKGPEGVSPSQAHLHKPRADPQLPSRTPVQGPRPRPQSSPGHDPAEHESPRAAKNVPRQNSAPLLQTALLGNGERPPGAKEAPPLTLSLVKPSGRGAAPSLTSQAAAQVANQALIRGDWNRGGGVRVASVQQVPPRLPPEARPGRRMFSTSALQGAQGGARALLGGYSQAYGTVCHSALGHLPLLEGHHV
The experiment in a line: Competitive binding affinity to ERK8 (unknown origin) at 10 uM in presence of ATP relative to control.

The target in test [6] is Cyclin-dependent kinase 17 (Homo sapiens) (UniProt Q00537). The experiment in a line: Competitive binding affinity to PCTK2 (unknown origin) at 10 uM in presence of ATP relative to control.
Chain of Cyclin-dependent kinase 17 (Homo sapiens) (Q00537 whole entry, looked up): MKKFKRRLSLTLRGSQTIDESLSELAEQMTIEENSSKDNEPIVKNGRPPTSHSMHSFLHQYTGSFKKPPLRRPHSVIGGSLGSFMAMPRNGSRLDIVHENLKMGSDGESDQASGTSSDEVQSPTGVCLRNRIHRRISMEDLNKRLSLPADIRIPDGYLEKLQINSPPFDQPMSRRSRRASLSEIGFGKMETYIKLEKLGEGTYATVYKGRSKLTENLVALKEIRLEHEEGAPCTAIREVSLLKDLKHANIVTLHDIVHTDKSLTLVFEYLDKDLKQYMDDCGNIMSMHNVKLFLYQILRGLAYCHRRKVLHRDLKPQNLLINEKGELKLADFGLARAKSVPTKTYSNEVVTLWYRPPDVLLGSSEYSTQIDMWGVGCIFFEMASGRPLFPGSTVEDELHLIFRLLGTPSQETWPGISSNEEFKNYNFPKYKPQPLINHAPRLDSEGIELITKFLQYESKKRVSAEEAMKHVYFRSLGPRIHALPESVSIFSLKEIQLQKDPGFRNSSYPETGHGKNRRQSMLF
Test [7] addresses T3, Serine/threonine-protein kinase Chk1 (Homo sapiens) (UniProt O14757).
T3 sequence (whole entry): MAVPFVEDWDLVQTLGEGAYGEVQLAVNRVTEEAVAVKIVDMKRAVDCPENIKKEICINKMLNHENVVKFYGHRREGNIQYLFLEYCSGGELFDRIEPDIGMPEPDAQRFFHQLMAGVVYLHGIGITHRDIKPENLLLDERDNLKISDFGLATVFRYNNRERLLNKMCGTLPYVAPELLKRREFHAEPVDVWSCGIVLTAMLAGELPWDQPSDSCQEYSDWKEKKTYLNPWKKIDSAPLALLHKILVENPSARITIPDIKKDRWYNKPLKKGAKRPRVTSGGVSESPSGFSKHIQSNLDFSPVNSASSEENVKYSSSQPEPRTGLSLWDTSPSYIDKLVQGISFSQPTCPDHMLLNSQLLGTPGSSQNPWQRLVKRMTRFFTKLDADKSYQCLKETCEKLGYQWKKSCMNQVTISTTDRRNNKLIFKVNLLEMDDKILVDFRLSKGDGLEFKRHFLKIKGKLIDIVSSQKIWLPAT
The experiment in a line: Competitive binding affinity to CHEK1 (unknown origin) at 10 uM in presence of ATP relative to control.

Test [8] deals with Dual specificity mitogen-activated protein kinase kinase 2 (Homo sapiens) (UniProt P36507). In words: Competitive binding affinity to MEK2 (unknown origin) at 10 uM in presence of ATP relative to control.
Chain of Dual specificity mitogen-activated protein kinase kinase 2 (Homo sapiens) (P36507 whole entry): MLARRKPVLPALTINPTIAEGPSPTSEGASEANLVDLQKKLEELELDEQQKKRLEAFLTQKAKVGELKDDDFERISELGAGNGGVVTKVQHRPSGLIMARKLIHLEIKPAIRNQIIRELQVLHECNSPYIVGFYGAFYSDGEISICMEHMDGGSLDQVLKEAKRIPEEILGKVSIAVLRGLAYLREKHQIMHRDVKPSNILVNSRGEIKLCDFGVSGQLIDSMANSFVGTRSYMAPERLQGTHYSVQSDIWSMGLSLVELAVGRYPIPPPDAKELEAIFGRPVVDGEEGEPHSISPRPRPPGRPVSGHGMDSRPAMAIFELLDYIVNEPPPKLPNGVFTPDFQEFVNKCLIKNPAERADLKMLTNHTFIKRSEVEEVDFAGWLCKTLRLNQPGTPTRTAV
Test [9] deals with T4, Phosphatidylinositol 5-phosphate 4-kinase type-2 beta (Homo sapiens) (UniProt P78356).
T4 sequence (whole entry): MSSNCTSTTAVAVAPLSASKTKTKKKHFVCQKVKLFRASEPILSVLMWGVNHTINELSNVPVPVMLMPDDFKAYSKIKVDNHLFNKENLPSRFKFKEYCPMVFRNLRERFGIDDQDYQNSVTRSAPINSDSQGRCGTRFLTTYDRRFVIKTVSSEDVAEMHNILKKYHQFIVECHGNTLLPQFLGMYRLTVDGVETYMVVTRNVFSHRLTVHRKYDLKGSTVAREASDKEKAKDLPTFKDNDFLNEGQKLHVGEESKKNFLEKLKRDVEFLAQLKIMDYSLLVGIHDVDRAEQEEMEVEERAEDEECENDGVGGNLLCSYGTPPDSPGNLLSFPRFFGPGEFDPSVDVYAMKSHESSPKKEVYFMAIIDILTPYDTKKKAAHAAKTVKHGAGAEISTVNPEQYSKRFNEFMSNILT
In words: Competitive binding affinity to PIP5K2B (unknown origin) at 10 uM in presence of ATP relative to control.

Chain of Serine/threonine-protein kinase 32B (Homo sapiens) (Q9NY57 whole entry): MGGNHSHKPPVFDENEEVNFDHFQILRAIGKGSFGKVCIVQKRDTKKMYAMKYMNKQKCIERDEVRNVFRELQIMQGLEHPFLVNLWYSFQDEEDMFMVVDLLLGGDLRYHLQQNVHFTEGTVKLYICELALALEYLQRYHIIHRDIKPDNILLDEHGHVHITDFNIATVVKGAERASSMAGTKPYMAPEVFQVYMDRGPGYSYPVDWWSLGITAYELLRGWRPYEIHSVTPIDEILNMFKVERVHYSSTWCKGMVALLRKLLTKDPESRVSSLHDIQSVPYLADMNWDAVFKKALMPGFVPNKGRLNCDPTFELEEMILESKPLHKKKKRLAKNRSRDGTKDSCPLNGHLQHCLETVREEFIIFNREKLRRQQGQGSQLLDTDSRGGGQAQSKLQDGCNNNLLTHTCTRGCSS
Chain of Serine/threonine-protein kinase MARK1 (Homo sapiens) (Q9P0L2 whole entry, looked up): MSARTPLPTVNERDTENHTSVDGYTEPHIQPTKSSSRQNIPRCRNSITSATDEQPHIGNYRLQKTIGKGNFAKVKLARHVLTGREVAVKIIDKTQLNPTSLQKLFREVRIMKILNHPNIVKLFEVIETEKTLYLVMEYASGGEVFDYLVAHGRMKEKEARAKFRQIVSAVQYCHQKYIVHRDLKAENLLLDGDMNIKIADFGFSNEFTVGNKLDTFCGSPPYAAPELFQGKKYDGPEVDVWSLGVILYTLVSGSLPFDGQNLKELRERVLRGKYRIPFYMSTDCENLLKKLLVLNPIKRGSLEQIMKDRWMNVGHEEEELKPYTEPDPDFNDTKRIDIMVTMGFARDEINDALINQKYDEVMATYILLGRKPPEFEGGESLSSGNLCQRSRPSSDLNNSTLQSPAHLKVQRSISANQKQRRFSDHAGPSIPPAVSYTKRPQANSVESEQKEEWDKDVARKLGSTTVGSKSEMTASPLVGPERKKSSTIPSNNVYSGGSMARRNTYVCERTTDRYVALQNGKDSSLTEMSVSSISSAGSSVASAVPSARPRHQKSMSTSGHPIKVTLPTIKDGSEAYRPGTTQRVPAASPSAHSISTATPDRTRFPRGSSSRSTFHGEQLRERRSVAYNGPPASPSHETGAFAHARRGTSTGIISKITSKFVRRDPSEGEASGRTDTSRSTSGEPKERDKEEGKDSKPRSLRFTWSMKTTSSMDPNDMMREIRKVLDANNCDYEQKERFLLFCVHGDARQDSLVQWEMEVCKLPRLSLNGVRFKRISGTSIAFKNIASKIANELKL
Chain of NT-3 growth factor receptor (Homo sapiens) (Q16288 32-839 limits assumed): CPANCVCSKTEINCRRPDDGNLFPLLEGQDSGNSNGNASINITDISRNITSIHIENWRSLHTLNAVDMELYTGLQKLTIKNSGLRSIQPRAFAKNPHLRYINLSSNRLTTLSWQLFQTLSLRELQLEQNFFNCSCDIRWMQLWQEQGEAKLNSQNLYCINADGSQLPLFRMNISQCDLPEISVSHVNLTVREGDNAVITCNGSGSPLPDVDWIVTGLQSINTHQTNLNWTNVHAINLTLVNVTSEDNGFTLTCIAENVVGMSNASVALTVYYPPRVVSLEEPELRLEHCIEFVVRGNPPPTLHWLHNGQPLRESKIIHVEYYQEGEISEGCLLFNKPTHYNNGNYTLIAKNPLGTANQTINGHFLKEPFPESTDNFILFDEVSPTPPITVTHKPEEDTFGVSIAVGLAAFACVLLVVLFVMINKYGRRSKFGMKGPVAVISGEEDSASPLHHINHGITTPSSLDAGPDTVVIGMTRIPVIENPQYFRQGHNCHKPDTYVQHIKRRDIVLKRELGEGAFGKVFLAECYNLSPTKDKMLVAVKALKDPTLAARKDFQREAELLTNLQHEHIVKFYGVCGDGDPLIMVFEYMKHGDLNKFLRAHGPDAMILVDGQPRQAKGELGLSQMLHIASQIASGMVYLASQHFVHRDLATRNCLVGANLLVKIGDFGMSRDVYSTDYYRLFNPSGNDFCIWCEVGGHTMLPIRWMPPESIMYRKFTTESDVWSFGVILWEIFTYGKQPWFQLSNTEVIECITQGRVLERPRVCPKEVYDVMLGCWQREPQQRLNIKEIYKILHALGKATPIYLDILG

Regarding `O[C@H]1CC[C@H](Nc2nccc(-c3n[nH]c4ccccc34)n2)CC1`, the inhibition (in general, the change of the read-out against control, counted positive when it falls) in [1] is 99%; in test [2] it was under 50%; in test [3], 66%.

For the molecule `O[C@H]1CC[C@H](Nc2nccc(-n3ccc4ccccc43)n2)CC1`, the inhibition was 88% in test [4]; under 50% in test [1]; 91% in test [5]; 73% in test [6]; under 50% in test [2]; under 50% in test [7]. For the same molecule, the inhibition in test [8], in test [9] and in test [3] was under 50% in each case.

In the case of `O[C@H]1CC[C@H](Nc2nccc(-n3ncc4ccccc43)n2)CC1`, the inhibition in test [4] was 91%; in test [1], under 50%; in [5], 97%; in [6], 78%; in test [2], under 50%; in test [7], under 50%. For the same molecule, the inhibition in [8] is under 50%; in test [9] it was 92%; in test [3] it was under 50%.

In the case of `O[C@H]1CC[C@H](Nc2nccc(-n3nnc4ccccc43)n2)CC1`, the inhibition is 98% in test [4]; under 50% in test [1]; 99% in test [5]; 88% in [6]; under 50% in test [2]; under 50% in test [7]. For the same molecule, the inhibition in test [8] is under 50%; in test [9], 74%; in test [3] it was under 50%.

As to `CS(=O)(=O)CCCOc1cccc2c1ccn2-c1ccnc(N[C@H]2CC[C@H](C(=O)N3CCC(O)CC3)CC2)n1`, the inhibition in test [5] is over 85%.
